Assay results from ChEMBL document CHEMBL4732167, “Structure based design, synthesis, and biological evaluation of imidazole derivatives targeting dihydropteroate synthase enzyme” (Bioorg Med Chem Lett, 2021).
In brackets after ≈: the same amount, converted by molar mass.

Columns and labels:
Pseudomonas aeruginosa = test: Antibacterial activity against Pseudomonas aeruginosa MTCC 1688 assessed as bacterial growth inhibition; type: functional
Escherichia coli = test: Antibacterial activity against Escherichia coli MTCC 443 assessed as bacterial growth inhibition; type: functional
Streptococcus pyogenes = test: Antibacterial activity against Streptococcus pyogenes MTCC 442 assessed as bacterial growth inhibition; type: functional
Staphylococcus aureus [1] = test: Antibacterial activity against Staphylococcus aureus MTCC 96 assessed as bacterial growth inhibition; type: functional
[2] = Antioxidant activity assessed as nitric oxide radical scavenging activity at 100 ug/ml (reference value: 25.8 to 41.6 %); type: functional; conditions: dose 100.0 µg/ml
Method in brief: (§1)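 Nitric oxide radical scavenging was tested at 0, 25, 50, 75 and 100 µg/ml of compound.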

Bacteria = test: Antibacterial activity against ESBL-producing bacteria assessed as bacterial growth inhibition; type: functional
Method in brief: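 Values are minimum inhibitory concentrations (MIC) in µg/mL, determined at an outside microbiology laboratory.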

Aspergillus niger = test: Antifungal activity against Aspergillus niger MTCC 282 assessed as fungal growth inhibition; type: functional
[3] = Antioxidant activity assessed as nitric oxide radical scavenging activity at 75 ug/ml (reference value: 25.8 to 41.6 %); type: functional; conditions: dose 75.0 µg/ml; method in brief: as §1
[4] = Antioxidant activity assessed as hydrogen peroxide radical scavenging activity at 75 ug/ml (reference value: 23.6 to 43.1 %); type: functional; conditions: dose 75.0 µg/ml
Method in brief: (§2)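 Hydrogen peroxide scavenging was measured across a compound series of 0, 25, 50, 75 and 100 µg/ml.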

[5] = Antioxidant activity assessed as DPPH radical scavenging activity at 50 ug/ml (reference value: 22 to 40.2 %); type: functional; conditions: dose 50.0 µg/ml
Method in brief: (§3)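 DPPH radical scavenging was measured at 0, 25, 50, 75 and 100 µg/ml of each compound. Ascorbic acid was the reference.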

[6] = Antioxidant activity assessed as hydrogen peroxide radical scavenging activity at 100 ug/ml (reference value: 23.6 to 43.1 %); type: functional; conditions: dose 100.0 µg/ml; method in brief: as §2
[7] = Antioxidant activity assessed as DPPH radical scavenging activity at 25 ug/ml (reference value: 22 to 40.2 %); type: functional; conditions: dose 25.0 µg/ml; method in brief: as §3
[8] = Antioxidant activity assessed as DPPH radical scavenging activity at 75 ug/ml (reference value: 22 to 40.2 %); type: functional; conditions: dose 75.0 µg/ml; method in brief: as §3
Enterococcus = test: Antibacterial activity against vancomycin-resistant Enterococcus assessed as inhibition of bacterial growth; type: functional
Method in brief: (§4)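 Growth inhibition of the drug-resistant strain was read out as the minimum inhibitory concentration (MIC), reported in µg/mL. The same protocol was also run on an ESBL strain.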

[9] = Antioxidant activity assessed as DPPH radical scavenging activity at 100 ug/ml (reference value: 22 to 40.2 %); type: functional; conditions: dose 100.0 µg/ml; method in brief: as §3
[10] = Antioxidant activity assessed as hydrogen peroxide radical scavenging activity at 50 ug/ml (reference value: 23.6 to 43.1 %); type: functional; conditions: dose 50.0 µg/ml; method in brief: as §2
Staphylococcus aureus [11] = test: Antibacterial activity against methicillin-resistant Staphylococcus aureus assessed as inhibition of bacterial growth; type: functional; method in brief: as §4
Plasmodium falciparum = test: Antimalarial activity against Plasmodium falciparum assessed as parasite growth inhibition; type: functional, organism-based
[12] = Antioxidant activity assessed as nitric oxide radical scavenging activity at 50 ug/ml (reference value: 25.8 to 41.6 %); type: functional; conditions: dose 50.0 µg/ml; method in brief: as §1
Candida albicans = test: Antifungal activity against Candida albicans MTCC 227 assessed as fungal growth inhibition; type: functional
[13] = Antioxidant activity assessed as nitric oxide radical scavenging activity at 25 ug/ml (reference value: 25.8 to 41.6 %); type: functional; conditions: dose 25.0 µg/ml; method in brief: as §1
[14] = Antioxidant activity assessed as hydrogen peroxide radical scavenging activity at 25 ug/ml (reference value: 23.6 to 43.1 %); type: functional; conditions: dose 25.0 µg/ml; method in brief: as §2
[15] = system: Mycobacterium tuberculosis; test: Antibacterial activity against Mycobacterium tuberculosis H37Rv assessed as bacterial growth inhibition; type: functional
Aspergillus clavatus = test: Antifungal activity against Aspergillus clavatus MTCC 1323 assessed as fungal growth inhibition; type: functional

Row | Compound | MIC (Pseudomonas aeruginosa) [µg/mL] | MIC (Escherichia coli) [µg/mL] | MIC (Streptococcus pyogenes) [µg/mL] | MIC (Staphylococcus aureus [1]) [µg/mL] | Activity [2] [%] | MIC (Bacteria) [µg/mL] | MFC (Aspergillus niger) [µg/mL] | Activity [3] [%] | Activity [4] [%] | Activity [5] [%] | Activity [6] [%] | Activity [7] [%] | Activity [8] [%] | Activity [9] [%] | Activity [10] [%] | IC50 (Plasmodium falciparum) [µg/mL] | Activity [12] [%] | MFC (Candida albicans) [µg/mL] | Activity [13] [%] | Activity [14] [%] | further results
1 | GENTAMICIN | 1 | 0.05 | 0.5 | 0.25 |  |  |  |  |  |  |  |  |  |  |  |  |  |  |  |  | 
2 | COc1ccc(-n2c(SCC(=O)Nc3ccc(OC(=O)c4ccco4)cc3)nc(C)c2C(C)=O)cc1 | 100 (≈ 198 µM) | 125 (≈ 247 µM) | 125 (≈ 247 µM) | 250 (≈ 495 µM) | 84.5 | 500 (≈ 989 µM) | > 1000 | 78.9 | 81 | 47.1 | 90 | 32.5 | 66.2 | 85.2 | 69.9 | 0.78 (≈ 1.54 µM) | 59.3 | 250 (≈ 495 µM) | 37.7 | 59.3 | MIC (Enterococcus): 250 µg/mL (≈ 495 µM); MIC (Staphylococcus aureus [11]): 500 µg/mL (≈ 989 µM); MIC [15]: 62.5 µg/mL (≈ 124 µM); MFC (Aspergillus clavatus): > 1000 µg/mL
3 | CC(=O)c1c(C)nc(SCC(=O)Nc2ccc(OCc3ccc(F)cc3)cc2)n1-c1ccc(Cl)cc1 | 25 (≈ 47.7 µM) | 50 (≈ 95.4 µM) | 100 (≈ 191 µM) | 100 (≈ 191 µM) | 89.5 | 62.5 (≈ 119 µM) | 1000 (≈ 1910 µM) | 84.3 | 74.5 | 58.6 | 88.1 | 42.9 | 67 | 91 | 68.4 | 0.73 (≈ 1.39 µM) | 58.3 | 1000 (≈ 1910 µM) | 50.8 | 51 | MIC (Enterococcus): 62.5 µg/mL (≈ 119 µM); MIC (Staphylococcus aureus [11]): 125 µg/mL (≈ 239 µM); MIC [15]: 62.5 µg/mL (≈ 119 µM); MFC (Aspergillus clavatus): 1000 µg/mL (≈ 1910 µM)
4 | CC(=O)c1c(C)nc(SCC(=O)Nc2ccc(OC(=O)c3ccc(Cl)cc3)cc2)n1-c1ccc(Cl)cc1 | 100 (≈ 180 µM) | 250 (≈ 451 µM) | 100 (≈ 180 µM) | 125 (≈ 225 µM) | 89.4 | 1000 (≈ 1800 µM) | > 1000 | 81.9 | 80 | 49.3 | 93.6 | 36.9 | 64.9 | 84.5 | 66.6 | 0.46 (≈ 0.83 µM) | 58.3 | > 1000 | 41.8 | 50.8 | MFC (Aspergillus clavatus): > 1000 µg/mL
5 | O=C(O)c1cn(C2CC2)c2cc(N3CCNCC3)c(F)cc2c1=O [CIPROFLOXACIN] |  | 25 (≈ 75.4 µM) | 50 (≈ 151 µM) | 50 (≈ 151 µM) |  |  |  |  |  |  |  |  |  |  |  |  |  |  |  |  | 
6 | COc1ccc(COc2ccc(NC(=O)CSc3nc(C)c(C(C)=O)n3-c3ccc(Br)cc3)cc2)cc1 | 50 (≈ 86.1 µM) | 125 (≈ 215 µM) | 125 (≈ 215 µM) | 250 (≈ 431 µM) | 84.3 | 250 (≈ 431 µM) | > 1000 | 75.3 | 71 | 41.3 | 84.3 | 34.8 | 59.7 | 73.2 | 60.7 | 1.25 (≈ 2.15 µM) | 65.4 | 500 (≈ 861 µM) | 51.7 | 47 | MIC (Enterococcus): 250 µg/mL (≈ 431 µM); MIC (Staphylococcus aureus [11]): 500 µg/mL (≈ 861 µM); MIC [15]: 250 µg/mL (≈ 431 µM); MFC (Aspergillus clavatus): 1000 µg/mL (≈ 1720 µM)
7 | CCn1cc(C(=O)O)c(=O)c2cc(F)c(N3CCNCC3)cc21 [NORFLOXACIN] | 10 (≈ 31.3 µM) | 10 (≈ 31.3 µM) | 10 (≈ 31.3 µM) | 10 (≈ 31.3 µM) |  |  |  |  |  |  |  |  |  |  |  |  |  |  |  |  | 
8 | CC(=O)c1c(C)nc(SCC(=O)Nc2ccc(OCc3ccccc3)cc2)n1-c1ccc(F)cc1 | 125 (≈ 255 µM) | 100 (≈ 204 µM) | 250 (≈ 511 µM) | 500 (≈ 1020 µM) | 85.9 | 125 (≈ 255 µM) | > 1000 | 72.4 | 84 | 56.2 | 91.8 | 46.8 | 62.3 | 84.7 | 63.7 | 0.45 (≈ 0.919 µM) | 60.8 | 1000 (≈ 2040 µM) | 45.7 | 47.4 | MIC (Enterococcus): 250 µg/mL (≈ 511 µM); MIC (Staphylococcus aureus [11]): 1000 µg/mL (≈ 2040 µM); MIC [15]: 62.5 µg/mL (≈ 128 µM); MFC (Aspergillus clavatus): > 1000 µg/mL
